Data taken from publication PMC3390648 (The Journal of Biological Chemistry, 2012).
Blank lines part the entries; values can stand above or below the molecule they belong to. Ends that are not written are not given here.

Columns and labels:
human primase = molecular target: T1, human primase (Homo sapiens, UniProt P49642+P49643); experiment: Fluorescence polarization; type: binding; details: 25 °C, 25 mM HEPES, pH 7.2, 250 mM KCl, 1 mM TCEP, 30 nM fluorescein-labeled peptide, mean of three independent experiments
T1 sequence (P49643 1-462): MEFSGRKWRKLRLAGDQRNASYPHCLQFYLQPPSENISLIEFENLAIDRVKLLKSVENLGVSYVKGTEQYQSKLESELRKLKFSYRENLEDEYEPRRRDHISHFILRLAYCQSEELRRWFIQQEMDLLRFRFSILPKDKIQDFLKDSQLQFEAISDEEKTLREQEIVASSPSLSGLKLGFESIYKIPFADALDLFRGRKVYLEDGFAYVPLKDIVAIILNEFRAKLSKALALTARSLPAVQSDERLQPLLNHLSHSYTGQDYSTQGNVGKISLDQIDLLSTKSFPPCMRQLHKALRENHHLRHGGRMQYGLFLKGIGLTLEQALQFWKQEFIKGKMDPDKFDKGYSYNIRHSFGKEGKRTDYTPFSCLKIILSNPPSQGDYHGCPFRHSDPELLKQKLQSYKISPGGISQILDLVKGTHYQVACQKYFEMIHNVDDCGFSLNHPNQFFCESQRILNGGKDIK
T1 sequence (P49642 1-420 K72A/M73A partner): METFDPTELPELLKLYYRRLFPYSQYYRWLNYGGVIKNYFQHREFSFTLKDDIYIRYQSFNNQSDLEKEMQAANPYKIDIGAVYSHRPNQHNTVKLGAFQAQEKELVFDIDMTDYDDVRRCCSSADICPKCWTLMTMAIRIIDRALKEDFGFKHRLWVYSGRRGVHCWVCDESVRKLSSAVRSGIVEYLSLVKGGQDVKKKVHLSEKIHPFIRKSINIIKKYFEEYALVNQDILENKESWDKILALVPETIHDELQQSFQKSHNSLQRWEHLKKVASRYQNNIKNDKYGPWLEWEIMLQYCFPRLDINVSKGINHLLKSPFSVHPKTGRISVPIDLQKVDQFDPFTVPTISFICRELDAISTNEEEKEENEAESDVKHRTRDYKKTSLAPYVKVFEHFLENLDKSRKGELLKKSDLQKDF
How it was run: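 Peptide was human pol α 1445–1462 (wild type or point mutant), synthesized with an N-terminal fluorescein. Human primase was His-Prim1(1–420; K72A/M73A) with Prim2(1–462), made in E. coli and purified by Co-NTA, heparin, TEV cleavage and gel filtration. Serial protein dilutions were read at λex 485/λem 520 nm, 200 flashes per well. Gain was set against fluorescein (35 mP). Curves were fitted by Monte Carlo fitting.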

yeast primase [1] = experiment: GST pulldown with yeast primase; type: binding; details: mutation to alanine of Phe1463
How it was run: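 GST-Pol1 1453–1468, wild type or single alanine mutants, was expressed in E. coli BL21(DE3). An excess was bound to glutathione-Sepharose and washed in 25 mM HEPES pH 7.0, 250 mM KCl, 1% BSA, 0.1% NP-40, 1 mM TCEP. Beads were incubated with 20 μM yeast primase (Pri1(1–409)/Pri2(49–513)) for 2 h at 4 °C, then washed, ending with a BSA-free wash. Bound protein was read by SDS-PAGE with Coomassie staining.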

yeast primase [2] = experiment: Binding of pol1 C-terminal peptide to yeast primase; details: qualitative statement of abstract; method not given
Pol12 = experiment: Immunoprecipitation and immunoblotting, Pol12; type: cell-based, Saccharomyces cerevisiae; details: diploid yeast, anti-HA beads, native cell extracts, immunoblotting
Pri1-Pri2 primase = experiment: Analytical gel filtration, assembly with primase; type: binding, yeast; details: Superdex 200 10/300 GL, 14 μM complex, 25 mM HEPES, pH 7.2, 250 mM KCl, 5% glycerol, 0.5 mM TCEP; equimolar, 4 °C, 30 min
How it was run: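 Yeast primase Pri1(1–409)/His-Pri2(49–513) or the ΔCTD form Pri2(49–335), and Pol1 CTD(1263–1468)/His-Pol12(246–705), were expressed in E. coli Rosetta2(DE3). They were purified by Co-NTA, heparin, TEV tag cleavage and gel filtration. Equimolar partners were mixed for 30 min at 4 °C, and 100 μl was injected at 0.5 ml/min. Fractions were read by SDS-PAGE with Coomassie staining.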

Molecule: F1455A (GYSEVNLSKLAAGCAVKS; also: fluorescein label, position not given here)
level of binding (human primase): did not display a measurable level of binding

Molecule: F1463A (GRRYVDMTSIADFMLN; also: GST fusion, N-terminal)
interaction with primase (abstract summary, in vitro) (yeast primase [1]): abrogates the interaction with the primase

binding to primase (yeast primase [2]): binds primase with high affinity
Molecule: GRRYVDMTSIFDFMLN [pol1 peptide]

B1: Pol1: wild-type catalytic subunit of yeast pol α (protein)
chain: MSSKSEKLEKLRKLQAARNGTSIDDYEGDESDGDRIYDEIDEKEYRARKRQELLHDDFVVDDDGVGYVDRGVEEDWREVDNSSSDEDTGNLASKDSKRKKNIKREKDHQITDMLRTQHSKSTLLAHAKKSQKKSIPIDNFDDILGEFESGEVEKPNILLPSKLRENLNSSPTSEFKSSIKRVNGNDESSHDAGISKKVKIDPDSSTDKYLEIESSPLKLQSRKLRYANDVQDLLDDVENSPVVATKRQNVLQDTLLANPPSAQSLADEEDDEDSDEDIILKRRTMRSVTTTRRVNIDSRSNPSTSPFVTAPGTPIGIKGLTPSKSLQSNTDVATLAVNVKKEDVVDPETDTFQMFWLDYCEVNNTLILFGKVKLKDDNCVSAMVQINGLCRELFFLPREGKTPTDIHEEIIPLLMDKYGLDNIRAKPQKMKYSFELPDIPSESDYLKVLLPYQTPKSSRDTIPSDLSSDTFYHVFGGNSNIFESFVIQNRIMGPCWLDIKGADFNSIRNASHCAVEVSVDKPQNITPTTTKTMPNLRCLSLSIQTLMNPKENKQEIVSITLSAYRNISLDSPIPENIKPDDLCTLVRPPQSTSFPLGLAALAKQKLPGRVRLFNNEKAMLSCFCAMLKVEDPDVIIGHRLQNVYLDVLAHRMHDLNIPTFSSIGRRLRRTWPEKFGRGNSNMNHFFISDICSGRLICDIANEMGQSLTPKCQSWDLSEMYQVTCEKEHKPLDIDYQNPQYQNDVNSMTMALQENITNCMISAEVSYRIQLLTLTKQLTNLAGNAWAQTLGGTRAGRNEYILLHEFSRNGFIVPDKEGNRSRAQKQRQNEENADAPVNSKKAKYQGGLVFEPEKGLHKNYVLVMDFNSLYPSIIQEFNICFTTVDRNKEDIDELPSVPPSEVDQGVLPRLLANLVDRRREVKKVMKTETDPHKRVQCDIRQQALKLTANSMYGCLGYVNSRFYAKPLAMLVTNKGREILMNTRQLAESMNLLVVYGDTDSVMIDTGCDNYADAIKIGLGFKRLVNERYRLLEIDIDNVFKKLLLHAKKKYAALTVNLDKNGNGTTVLEVKGLDMKRREFCPLSRDVSIHVLNTILSDKDPEEALQEVYDYLEDIRIKVETNNIRIDKYKINMKLSKDPKAYPGGKNMPAVQVALRMRKAGRVVKAGSVITFVITKQDEIDNAADTPALSVAERAHALNEVMIKSNNLIPDPQYYLEKQIFAPVERLLERIDSFNVVRLSEALGLDSKKYFRREGGNNNGEDINNLQPLETTITDVERFKDTVTLELSCPSCDKRFPFGGIVSSNYYRVSYNGLQCKHCEQLFTPLQLTSQIEHSIRAHISLYYAGWLQCDDSTCGIVTRQVSVFGKRCLNDGCTGVMRYKYSDKQLYNQLLYFDSLFDCEKNKKQELKPIYLPDDLDYPKEQLTESSIKALTEQNRELMETGRSVVQKYLNDCGRRYVDMTSIFDFMLN
modifications: left off: 6HA, end not stated, kept
association with Pol12 (Pol12): all associated equally well with Pol12

complex formation with primase (Pri1-Pri2 primase): eluted as a single peak
B2: CTD-Pol12: yeast Pol1 (1263–1468) with His-tagged Pol12 (246–705) (protein)
chain 1: NLQPLETTITDVERFKDTVTLELSCPSCDKRFPFGGIVSSNYYRVSYNGLQCKHCEQLFTPLQLTSQIEHSIRAHISLYYAGWLQCDDSTCGIVTRQVSVFGKRCLNDGCTGVMRYKYSDKQLYNQLLYFDSLFDCEKNKKQELKPIYLPDDLDYPKEQLTESSIKALTEQNRELMETGRSVVQKYLNDCGRRYVDMTSIFDFMLN
chain 2: KFRTMRQNLQEASDVLDDQIESFTKIIQNHYKLSPNDFADPTIQSQSEIYAVGRIVPDSPTYDKFLNPESLSLETSRMGGVGRRVRLDLSQVNELSFFLGQIVAFKGKNANGDYFTVNSILPLPYPNSPVSTSQELQEFQANLEGSSLKVIVTCGPYFANDNFSLELLQEFIDSINNEVKPHVLIMFGPFIDITHPLIASGKLPNFPQFKTQPKTLDELFLKLFTPILKTISPHIQTVLIPSTKDAISNHAAYPQASLIRKALQLPKRNFKCMANPSSFQINEIYFGCSNVDTFKDLKEVIKGGTTSSRYRLDRVSEHILQQRRYYPIFPGSIRTRIKPKDVSTKKETNDMESKEEKVYEHISGADLDVSYLGLTEFVGGFSPDIMIIPSELQHFARVVQNVVVINPGRFIRATGNRGSYAQITVQCPDLEDGKLTLVEGEEPVYLHNVWKRARVDLIAS
modifications: left off: His tag, end not stated, cleaved
